Source: ChEMBL document CHEMBL3576798, “Depsipeptide companeramides from a Panamanian marine cyanobacterium associated with the coibamide producer” (J Nat Prod, 2015)
Calls of active or inactive are those of the source. No cut-off for these calls is given here.

What was measured:
Plasmodium falciparum [1] = assay: Antiplasmodial activity against chloroquine-sensitive Plasmodium falciparum D6 in human erythrocyte after 72 hrs by SYBR Green I assay; type: functional, organism-based; conditions: D6, 72 h
Outline: (§1)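 Asynchronous parasites grown in human erythrocytes at 2% hematocrit in RPMI 1640 with 0.5% Albumax, 45 μg/L hypoxanthine, 50 μg/L gentamicin. Samples (10 mM stock in sterile water) serially diluted in medium, quadruplicate wells at 0.2% parasitemia, 2% hematocrit; 72 h at 37 °C. Lysis buffer with SYBR Green I added, 1 h rt dark, fluorescence ex 497/em 520 nm; IC50 by nonlinear regression of logistic dose–response curves.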

SF-295 = assay: Cytotoxicity against human SF295 cells at 1 uM after 24 hrs by MTT assay; type: functional, cell-based
Outline: (§2)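 MTT viability assay; cells seeded at 3000 per well the day before treatment, kept under standard growth conditions. Compounds dissolved in 100% DMSO (stored −20 °C), final DMSO at most 0.1%. Viability relative to vehicle-treated cells set as 100%; coibamide A (30 nM) as control cancer cell toxin.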

NCI-H460 = assay: Cytotoxicity against human NCI-H460 cells at 1 uM after 24 hrs by MTT assay; type: functional, cell-based; outline: as §2
SK-OV-3 = assay: Cytotoxicity against human SKOV3 cells at 1 uM after 24 hrs by MTT assay; type: functional, cell-based; outline: as §2
Plasmodium falciparum [2] = assay: Antiplasmodial activity against chloroquine-resistant Plasmodium falciparum Dd2 in human erythrocyte after 72 hrs by SYBR Green I assay; type: functional, organism-based; conditions: Dd2, 72 h; outline: as §1
Plasmodium falciparum [3] = assay: Antiplasmodial activity against chloroquine-resistant Plasmodium falciparum 7G8 in human erythrocyte after 72 hrs by SYBR Green I assay; type: functional, organism-based; conditions: 7G8, 72 h; outline: as §1
MDA-MB-231 = assay: Cytotoxicity against human MDA-MB-231 cells at 1 uM after 24 hrs by MTT assay; type: functional, cell-based; outline: as §2

SMILES | IC50 (Plasmodium falciparum [1]) [nM] | Activity (SF-295) | Activity (NCI-H460) | Activity (SK-OV-3) | IC50 (Plasmodium falciparum [2]) [nM] | IC50 (Plasmodium falciparum [3]) [nM] | Activity (MDA-MB-231)
C#CCCC[C@H]1NC(=O)[C@H](C(C)C)N(C)C(=O)[C@H](C)NC(=O)[C@H](CC(C)C)N(C)C(=O)[C@@H]2CCCN2C(=O)[C@H]([C@H](C)CC)NC(=O)[C@H](C(C)C)N(C)C(=O)[C@H]([C@H](C)CC)NC(=O)[C@@H](C)N(C)C(=O)[C@H](C(C)C)OC(=O)[C@H]1C | 570 | inactive | inactive | inactive | 1000 | 1100 | inactive
C#CCCC[C@H]1NC(=O)[C@H](C(C)C)N(C)C(=O)[C@H](C(C)C)NC(=O)[C@@H](C)N(C)C(=O)[C@@H]2CCCN2C(=O)[C@H]([C@H](C)CC)NC(=O)[C@H](C(C)C)N(C)C(=O)[C@H](C(C)C)NC(=O)[C@H](C)N(C)C(=O)[C@H](C(C)C)OC(=O)[C@H]1C | 220 |  |  |  | 230 | 700 | 
